pIC50, pKi: −log10 of the molar value. Calls of active or inactive are those of the source. The calls are words filed in the database; no cut-off is given here. Square brackets hold non-standard residues; d marks the D form. Peptide text beside a SMILES is read from it. * marks the point of attachment. ξ: configuration not given here. Dnp = O=[N+]([O-])c1ccc(*)c([N+](=O)[O-])c1; ξDab = NCCC(N)C(=O)O
What was measured:
[1] = target: T1, Botulinum neurotoxin type E (Clostridium botulinum) (UniProt Q00496); assay: Inhibition of Clostridium botulinum BoNT/E light chain using GFP-tagged VAMP2/SNAP-25 (Ala128 to Gly206 residues) as substrate at 25 uM after 15 mins by GFP based micro plate reader method
T1 sequence (whole entry): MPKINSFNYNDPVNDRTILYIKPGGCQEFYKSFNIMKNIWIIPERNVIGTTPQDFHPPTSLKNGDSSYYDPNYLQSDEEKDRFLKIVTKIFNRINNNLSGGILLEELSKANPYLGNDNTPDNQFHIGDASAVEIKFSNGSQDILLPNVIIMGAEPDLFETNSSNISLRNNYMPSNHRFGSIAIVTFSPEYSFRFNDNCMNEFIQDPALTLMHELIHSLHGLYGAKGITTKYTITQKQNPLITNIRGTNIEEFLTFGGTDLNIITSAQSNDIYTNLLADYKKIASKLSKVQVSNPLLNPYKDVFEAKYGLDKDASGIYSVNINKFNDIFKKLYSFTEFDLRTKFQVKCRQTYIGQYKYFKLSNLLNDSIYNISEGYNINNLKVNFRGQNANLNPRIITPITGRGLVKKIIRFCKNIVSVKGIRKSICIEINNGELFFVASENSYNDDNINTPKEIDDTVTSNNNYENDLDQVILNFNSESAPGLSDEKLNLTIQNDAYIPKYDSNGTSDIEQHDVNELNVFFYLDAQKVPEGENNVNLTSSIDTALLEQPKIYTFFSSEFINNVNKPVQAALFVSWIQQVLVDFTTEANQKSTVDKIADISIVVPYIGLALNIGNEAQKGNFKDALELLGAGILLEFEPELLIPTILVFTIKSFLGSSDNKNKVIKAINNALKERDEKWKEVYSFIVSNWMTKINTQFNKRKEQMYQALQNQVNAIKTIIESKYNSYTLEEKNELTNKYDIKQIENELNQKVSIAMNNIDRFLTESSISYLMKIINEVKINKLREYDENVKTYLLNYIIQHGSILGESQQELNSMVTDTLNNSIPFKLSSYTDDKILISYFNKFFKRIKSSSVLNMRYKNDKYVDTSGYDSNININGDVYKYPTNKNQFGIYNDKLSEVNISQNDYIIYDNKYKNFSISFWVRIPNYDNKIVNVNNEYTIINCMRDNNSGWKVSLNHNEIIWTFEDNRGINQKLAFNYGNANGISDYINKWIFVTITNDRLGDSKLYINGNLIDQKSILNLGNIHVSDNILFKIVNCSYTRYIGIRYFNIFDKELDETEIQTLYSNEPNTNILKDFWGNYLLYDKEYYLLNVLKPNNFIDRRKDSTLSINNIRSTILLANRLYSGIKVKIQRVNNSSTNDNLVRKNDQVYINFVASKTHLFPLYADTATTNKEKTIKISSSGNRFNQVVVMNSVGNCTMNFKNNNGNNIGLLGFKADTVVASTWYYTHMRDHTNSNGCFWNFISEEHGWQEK
Procedure, shortened: (§1)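 Immobilised biotinylated AviTag–VAMP2/SNAP-25(Ala128–Gly206)–GFP substrate on streptavidin plates. BoNT/E light chain (25 nM) in 20 mM Hepes pH 7.4 with 2 mM DTT was preincubated 15 min with compound before addition to the wells. Liberated GFP was read at 37°C (ex 460/em 506 nm). Percent inhibition at a single concentration, run in triplicate.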

[2] = target: T1, Botulinum neurotoxin type E (Clostridium botulinum); assay: Inhibition of Clostridium botulinum BoNT/E light chain using GFP-tagged VAMP2/SNAP-25 (Ala128 to Gly206 residues) as substrate at 100 uM after 15 mins by GFP based micro plate reader method; procedure, shortened: as §1
[3] = target: T1, Botulinum neurotoxin type E (Clostridium botulinum); assay: Inhibition of Clostridium botulinum BoNT/E light chain using GFP-tagged VAMP2/SNAP-25 (Ala128 to Gly206 residues) as substrate at 12.5 uM after 15 mins by GFP based micro plate reader method; procedure, shortened: as §1
[4] = target: T1, Botulinum neurotoxin type E (Clostridium botulinum); assay: (§2) Inhibition of Clostridium botulinum BoNT/E light chain using GFP-tagged VAMP2/SNAP-25 (Ala128 to Gly206 residues) as substrate after 15 mins by GFP based micro plate reader method
Procedure, shortened: (§3)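 Recombinant BoNT/E light chain (25 nM) in 20 mM Hepes pH 7.4 with 2 mM DTT, preincubated 15 min with compound, then added to streptavidin plates carrying an immobilised biotinylated AviTag–VAMP2/SNAP-25–GFP substrate. GFP release was followed at 37°C (ex 460/em 506 nm). Triplicates over a range of concentrations; IC50 came from a sigmoid fit with Hill slope fixed at 1. The ratio uses the reference inhibitor run under the same conditions.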

[5] = target: T1, Botulinum neurotoxin type E (Clostridium botulinum); assay: Inhibition of Clostridium botulinum BoNT/E light chain-mediated SNAP-25 cleavage assessed as reduction in residual activity using SNAP-Etide as substrate at 100 uM after 15 mins by micro plate reader method
Procedure, shortened: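 Compound was preincubated 15 min with 2.5 nM BoNT/E light chain in 20 mM Hepes pH 7.4 with 2 mM DTT (final DMSO ≤1%). Reaction was started with 10 µM SNAP-Etide at 37°C and read as fluorescence (ex 320/em 420 nm). Percent inhibition = [1 − (test initial velocity ÷ mean initial velocity of two DMSO controls)] × 100.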

[6] = target: T1, Botulinum neurotoxin type E (Clostridium botulinum); assay: Potency index, ratio of IC50 for NSC-77053 to IC50 for test compound for inhibition of Clostridium botulinum BoNT/E light chain using GFP-tagged VAMP2/SNAP-25 (Ala128 to Gly206 residues) as substrate after 15 mins by GFP based micro plate reader method; procedure, shortened: as §3
[7] = target: T2, Botulinum neurotoxin type E (Clostridium botulinum, UniProt Q00496); assay: as §2; procedure, shortened: as §3
T2 sequence (Q00496 whole entry): T1 sequence (whole entry)

[8] = target: T3, Botulinum neurotoxin type A (Clostridium botulinum, UniProt P0DPI0); assay: Inhibition of protease activity of Clostridium botulinum BoNT/A using SNAP-25 as substrate by FRET analysis
[9] = target: T3, Botulinum neurotoxin type A; assay: Inhibition of Clostridium botulinum BoNT/A light chain
[10] = target: T3, Botulinum neurotoxin type A; assay: Inhibition of protease activity of Clostridium botulinum BoNT/A using N(K)-acetyl)-SNKTRIDEANQRATKML-carboxamide as substrate

T3 sequence (P0DPI0 2-448 limits assumed): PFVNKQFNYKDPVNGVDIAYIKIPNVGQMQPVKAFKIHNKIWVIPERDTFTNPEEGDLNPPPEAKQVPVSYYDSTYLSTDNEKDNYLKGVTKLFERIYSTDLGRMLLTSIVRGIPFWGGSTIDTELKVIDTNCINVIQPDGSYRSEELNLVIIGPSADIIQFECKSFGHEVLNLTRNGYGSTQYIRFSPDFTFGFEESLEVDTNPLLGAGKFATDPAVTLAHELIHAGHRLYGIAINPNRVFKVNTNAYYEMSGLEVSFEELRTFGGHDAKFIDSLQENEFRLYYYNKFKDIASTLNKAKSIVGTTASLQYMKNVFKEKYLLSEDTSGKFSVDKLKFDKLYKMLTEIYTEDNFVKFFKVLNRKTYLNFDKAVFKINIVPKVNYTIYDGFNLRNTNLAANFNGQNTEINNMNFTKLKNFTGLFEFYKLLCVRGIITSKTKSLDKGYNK

Row | Compound | inhibition [4] | inhibition [5] | other results
1 | Cc1cccc(NC(=O)[C@H](CC(C)C)NS(=O)(=O)c2ccc3oc(=O)n(C)c3c2)c1C | – | – | inhibition [1]: 62.5%; inhibition [2]: 77.5%; inhibition [3]: 52%
2 | COc1ccc(N(CC(=O)Nc2ccc(F)c(Cl)c2)S(=O)(=O)c2c(C)[nH]c(=O)[nH]c2=O)cc1 | inactive | 41% | –
3 | Cc1cccc(NC(=O)[C@@H](CC(C)C)NS(=O)(=O)c2ccc3oc(=O)n(C)c3c2)c1C | – | 71% | inhibition [1]: 58%; Ratio IC50 [6]: 3; pIC50 [7]: 4.85; inhibition [2]: 84%; inhibition [3]: 46.5%
4 | O=C(O)c1ccccc1C(=O)c1ccc2c(c1)Cc1ccccc1-2 | – | – | pIC50 [7]: 4.31
5 | O=C(/C=C/c1ccc(Cl)cc1)NO | – | – | pIC50 [8]: 4.82
6 | N=C(N)NCCC[C@H](NC(=O)[C@@H](N)CCCNC(=N)N)C(=O)NCC(=O)N[C@@H](Cc1ccccc1)C(=O)O (H-RRGF-OH) | – | – | pIC50 [9]: 6.05
7 | CC(=O)c1cccc(NC(=O)CSc2nnc(SCC(=O)Nc3cccc(C(C)=O)c3)s2)c1 | inactive | 31% | –
8 | Cc1cc(C)cc(N(CC(=O)Nc2ccc(C(F)(F)F)cc2)S(=O)(=O)c2c(C)nc(O)nc2O)c1 | inactive | 42% | –
9 | H-CRATKML-OH | – | – | pKi [10]: 5.70
10 | CC[C@H](C)[C@H](NS(=O)(=O)c1ccc2oc(=O)n(C)c2c1)C(=O)Nc1cccc(C)c1C | – | – | pIC50 [7]: 4.80
11 | Cc1ccc(NC(=O)N2CC(=O)N(CC(=O)NC[C@H]3CCCO3)c3ccccc32)cc1 | inactive | 33% | –
12 | CSCC[C@H](NC(=O)C(CCN)NC(=O)[C@@H](NC(=O)[C@H](Cc1c[nH]c2ccccc12)NC(=O)[C@H](CCCNC(=N)N)NC(=O)C(N)CCNc1ccc([N+](=O)[O-])cc1[N+](=O)[O-])[C@@H](C)O)C(=O)N[C@@H](CC(C)C)C(=O)O (stereo partly specified) (H-[ξDab](Dnp)RWT[ξDab]ML-OH) | – | – | pKi [10]: 7.39
13 | CCOc1ccc(OCC)c(NC(=O)CSc2cc(N3CCC(C(=O)NC4CC4)CC3)ncn2)c1 | inactive | 25% | –
14 | CC(=O)N/C(=C\c1c[nH]c2ccccc12)C(=O)N[C@@H](Cc1c[nH]c2ccccc12)C(=O)O (stereo in doubt) | inactive | 52% | –
15 | CCOc1ccc(NC(=O)CSc2nccn2-c2cccc(C(=O)Nc3ccccc3)c2)cc1 | inactive | 40% | –
16 | COc1ccc(CNC(=O)C(=O)N[C@@H](C)[C@H](c2cccs2)N2CCN(Cc3ccccc3)CC2)cc1 | inactive | 47% | –
